In PMC9217999 (Targeted Oncology, 2022):
Entries after “also recorded” stand apart in the source; their conditions may differ.

Test: Safety and tolerability in iMATRIX-cobi Phase I/II study
Type: in vivo, human
How it was run: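 Patients aged 6 months to <30 years with relapsed/refractory solid tumors with MAPK pathway involvement. Oral test compound (20-mg tablet or suspension, with/without food) on Days 1–21 of 28-day cycles. Cumulative weekly weight-based dose rounded to 20 mg, capped at 60 mg/day. Rolling 6 escalation in cohorts of 3–6. Eye exams including OCT at baseline, cycle 1 Days 8/15, and each later cycle Day 1. All dosed patients evaluated.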

[1] = Dose escalation tablet (n = 18)

O=C(c1ccc(F)c(F)c1Nc1ccc(I)cc1F)N1CC(O)([C@@H]2CCCCN2)C1 [cobimetinib]
Treatment-related AE: Encephalopathy, G3 [1]: 1 (6) n (%) | Treatment-related AE: Encephalopathy, G4 [1]: 0 n (%) | Treatment-related AE: Erythema, G1 [1]: 2 (11) n (%) | Treatment-related AE: Erythema, G2 [1]: 0 n (%) | Treatment-related AE: Erythema, G3 [1]: 0 n (%) | Treatment-related AE: Erythema, G4 [1]: 0 n (%) | Treatment-related AE: Fatigue, G1 [1]: 2 (11) n (%) | Treatment-related AE: Fatigue, G2 [1]: 0 n (%) | Treatment-related AE: Fatigue, G3 [1]: 0 n (%) | Treatment-related AE: Fatigue, G4 [1]: 0 n (%) | Treatment-related AE: Headache, G1 [1]: 1 (6) n (%) | Treatment-related AE: Headache, G2 [1]: 0 n (%) | Treatment-related AE: Headache, G3 [1]: 1 (6) n (%) | Treatment-related AE: Headache, G4 [1]: 0 n (%) | Treatment-related AE: Nausea, G1 [1]: 3 (17) n (%) | Treatment-related AE: Nausea, G2 [1]: 0 n (%) | Treatment-related AE: Nausea, G3 [1]: 0 n (%) | Treatment-related AE: Nausea, G4 [1]: 0 n (%) | Treatment-related AE: Paronychia, G1 [1]: 0 n (%) | Treatment-related AE: Paronychia, G2 [1]: 0 n (%) | Treatment-related AE: Paronychia, G3 [1]: 0 n (%) | Treatment-related AE: Paronychia, G4 [1]: 0 n (%) | Treatment-related AE: Rash, G1 [1]: 3 (17) n (%) | Treatment-related AE: Rash, G2 [1]: 0 n (%) | Treatment-related AE: Rash, G3 [1]: 0 n (%) | Treatment-related AE: Rash, G4 [1]: 0 n (%) | Treatment-related AE: Transaminases increased, G1 [1]: 0 n (%) | Treatment-related AE: Transaminases increased, G2 [1]: 0 n (%) | Treatment-related AE: Transaminases increased, G3 [1]: 0 n (%) | Treatment-related AE: Transaminases increased, G4 [1]: 0 n (%) | Treatment-related AE: Vomiting, G1 [1]: 1 (6) n (%) | Treatment-related AE: Vomiting, G2 [1]: 2 (11) n (%) | Treatment-related AE: Vomiting, G3 [1]: 0 n (%) | Treatment-related AE: Vomiting, G4 [1]: 0 n (%) | Treatment-related AE: Weight increased, G1 [1]: 0 n (%) | Treatment-related AE: Weight increased, G2 [1]: 0 n (%) | Treatment-related AE: Weight increased, G3 [1]: 1 (6) n (%) | Treatment-related AE: Weight increased, G4 [1]: 0 n (%) | Any treatment-related AE, G1 (Dose expansion (n = 12)): 3 (25) n (%) | Any treatment-related AE, G2 (Dose expansion (n = 12)): 3 (25) n (%) | Any treatment-related AE, G3 (Dose expansion (n = 12)): 3 (25) n (%) | Any treatment-related AE, G4 (Dose expansion (n = 12)): 2 (17) n (%) | Treatment-related AE: ALT increased, G1 (Dose expansion (n = 12)): 1 (8) n (%) | Treatment-related AE: ALT increased, G2 (Dose expansion (n = 12)): 0 n (%) | Treatment-related AE: ALT increased, G3 (Dose expansion (n = 12)): 0 n (%) | Treatment-related AE: ALT increased, G4 (Dose expansion (n = 12)): 0 n (%) | Treatment-related AE: AST increased, G1 (Dose expansion (n = 12)): 1 (8) n (%) | Treatment-related AE: AST increased, G2 (Dose expansion (n = 12)): 0 n (%) | Treatment-related AE: AST increased, G3 (Dose expansion (n = 12)): 1 (8) n (%) | Treatment-related AE: AST increased, G4 (Dose expansion (n = 12)): 0 n (%) | Treatment-related AE: Abdominal pain, G1 (Dose expansion (n = 12)): 3 (25) n (%) | Treatment-related AE: Abdominal pain, G2 (Dose expansion (n = 12)): 0 n (%) | Treatment-related AE: Abdominal pain, G3 (Dose expansion (n = 12)): 0 n (%) | Treatment-related AE: Abdominal pain, G4 (Dose expansion (n = 12)): 0 n (%) | Treatment-related AE: Anemia, G1 (Dose expansion (n = 12)): 1 (8) n (%) | Treatment-related AE: Anemia, G2 (Dose expansion (n = 12)): 0 n (%) | Treatment-related AE: Anemia, G3 (Dose expansion (n = 12)): 1 (8) n (%) | Treatment-related AE: Anemia, G4 (Dose expansion (n = 12)): 0 n (%) | Treatment-related AE: Asthenia, G1 (Dose expansion (n = 12)): 0 n (%) | Treatment-related AE: Asthenia, G2 (Dose expansion (n = 12)): 0 n (%) | Treatment-related AE: Asthenia, G3 (Dose expansion (n = 12)): 1 (8) n (%) | Treatment-related AE: Asthenia, G4 (Dose expansion (n = 12)): 0 n (%) | Treatment-related AE: Blood CPK increased, G1 (Dose expansion (n = 12)): 0 n (%) | Treatment-related AE: Blood CPK increased, G2 (Dose expansion (n = 12)): 0 n (%) | Treatment-related AE: Blood CPK increased, G3 (Dose expansion (n = 12)): 1 (8) n (%) | Treatment-related AE: Blood CPK increased, G4 (Dose expansion (n = 12)): 1 (8) n (%) | Treatment-related AE: Chorioretinopathy, G1 (Dose expansion (n = 12)): 0 n (%) | Treatment-related AE: Chorioretinopathy, G2 (Dose expansion (n = 12)): 0 n (%) | Treatment-related AE: Chorioretinopathy, G3 (Dose expansion (n = 12)): 0 n (%) | Treatment-related AE: Chorioretinopathy, G4 (Dose expansion (n = 12)): 0 n (%) | Treatment-related AE: Constipation, G1 (Dose expansion (n = 12)): 0 n (%) | Treatment-related AE: Constipation, G2 (Dose expansion (n = 12)): 0 n (%) | Treatment-related AE: Constipation, G3 (Dose expansion (n = 12)): 0 n (%) | Treatment-related AE: Constipation, G4 (Dose expansion (n = 12)): 0 n (%) | Treatment-related AE: Decreased appetite, G1 (Dose expansion (n = 12)): 1 (8) n (%) | Treatment-related AE: Decreased appetite, G2 (Dose expansion (n = 12)): 0 n (%) | Treatment-related AE: Decreased appetite, G3 (Dose expansion (n = 12)): 0 n (%) | Treatment-related AE: Decreased appetite, G4 (Dose expansion (n = 12)): 0 n (%) | Treatment-related AE: Dermatitis acneiform, G1 (Dose expansion (n = 12)): 1 (8) n (%) | Treatment-related AE: Dermatitis acneiform, G2 (Dose expansion (n = 12)): 0 n (%) | Treatment-related AE: Dermatitis acneiform, G3 (Dose expansion (n = 12)): 0 n (%) | Treatment-related AE: Dermatitis acneiform, G4 (Dose expansion (n = 12)): 0 n (%) | Treatment-related AE: Diarrhea, G1 (Dose expansion (n = 12)): 4 (33) n (%) | Treatment-related AE: Diarrhea, G2 (Dose expansion (n = 12)): 0 n (%) | Treatment-related AE: Diarrhea, G3 (Dose expansion (n = 12)): 0 n (%) | Treatment-related AE: Diarrhea, G4 (Dose expansion (n = 12)): 0 n (%) | Treatment-related AE: Dry skin, G1 (Dose expansion (n = 12)): 1 (8) n (%) | Treatment-related AE: Dry skin, G2 (Dose expansion (n = 12)): 0 n (%) | Treatment-related AE: Dry skin, G3 (Dose expansion (n = 12)): 0 n (%) | Treatment-related AE: Dry skin, G4 (Dose expansion (n = 12)): 0 n (%) | Treatment-related AE: Encephalopathy, G1 (Dose expansion (n = 12)): 0 n (%) | Treatment-related AE: Encephalopathy, G2 (Dose expansion (n = 12)): 0 n (%) | Treatment-related AE: Encephalopathy, G3 (Dose expansion (n = 12)): 0 n (%) | Treatment-related AE: Encephalopathy, G4 (Dose expansion (n = 12)): 1 (8) n (%) | Treatment-related AE: Erythema, G1 (Dose expansion (n = 12)): 0 n (%) | Treatment-related AE: Erythema, G2 (Dose expansion (n = 12)): 0 n (%) | Treatment-related AE: Erythema, G3 (Dose expansion (n = 12)): 0 n (%) | Treatment-related AE: Erythema, G4 (Dose expansion (n = 12)): 0 n (%) | Treatment-related AE: Fatigue, G1 (Dose expansion (n = 12)): 2 (17) n (%) | Treatment-related AE: Fatigue, G2 (Dose expansion (n = 12)): 0 n (%) | Treatment-related AE: Fatigue, G3 (Dose expansion (n = 12)): 0 n (%) | Treatment-related AE: Fatigue, G4 (Dose expansion (n = 12)): 0 n (%) | Treatment-related AE: Headache, G1 (Dose expansion (n = 12)): 1 (8) n (%) | Treatment-related AE: Headache, G2 (Dose expansion (n = 12)): 0 n (%) | Treatment-related AE: Headache, G3 (Dose expansion (n = 12)): 0 n (%) | Treatment-related AE: Headache, G4 (Dose expansion (n = 12)): 0 n (%) | Treatment-related AE: Nausea, G1 (Dose expansion (n = 12)): 1 (8) n (%) | Treatment-related AE: Nausea, G2 (Dose expansion (n = 12)): 0 n (%) | Treatment-related AE: Nausea, G3 (Dose expansion (n = 12)): 0 n (%) | Treatment-related AE: Nausea, G4 (Dose expansion (n = 12)): 0 n (%) | Treatment-related AE: Paronychia, G1 (Dose expansion (n = 12)): 0 n (%) | Treatment-related AE: Paronychia, G2 (Dose expansion (n = 12)): 0 n (%) | Treatment-related AE: Paronychia, G3 (Dose expansion (n = 12)): 0 n (%) | Treatment-related AE: Paronychia, G4 (Dose expansion (n = 12)): 0 n (%) | Treatment-related AE: Rash, G1 (Dose expansion (n = 12)): 0 n (%) | Treatment-related AE: Rash, G2 (Dose expansion (n = 12)): 1 (8) n (%) | Treatment-related AE: Rash, G3 (Dose expansion (n = 12)): 0 n (%) | Treatment-related AE: Rash, G4 (Dose expansion (n = 12)): 0 n (%) | Treatment-related AE: Transaminases increased, G1 (Dose expansion (n = 12)): 0 n (%) | Treatment-related AE: Transaminases increased, G2 (Dose expansion (n = 12)): 0 n (%) | Treatment-related AE: Transaminases increased, G3 (Dose expansion (n = 12)): 0 n (%) | Treatment-related AE: Transaminases increased, G4 (Dose expansion (n = 12)): 0 n (%) | Treatment-related AE: Vomiting, G1 (Dose expansion (n = 12)): 4 (33) n (%) | Treatment-related AE: Vomiting, G2 (Dose expansion (n = 12)): 0 n (%) | Treatment-related AE: Vomiting, G3 (Dose expansion (n = 12)): 0 n (%) | Treatment-related AE: Vomiting, G4 (Dose expansion (n = 12)): 0 n (%) | Treatment-related AE: Weight increased, G1 (Dose expansion (n = 12)): 0 n (%) | Treatment-related AE: Weight increased, G2 (Dose expansion (n = 12)): 0 n (%) | Treatment-related AE: Weight increased, G3 (Dose expansion (n = 12)): 1 (8) n (%) | Treatment-related AE: Weight increased, G4 (Dose expansion (n = 12)): 0 n (%) | AESI aspartate aminotransferase increased (dose escalation suspension): 12% | AESI epistaxis (dose escalation suspension): 12% | AESI aspartate aminotransferase increased (dose escalation tablet): 6% | AESI epistaxis (dose escalation tablet): 17% | Deaths on study (eleven deaths, all due to PD): 20% | AESI aspartate aminotransferase increased (expansion): 17% | AESI creatine phosphokinase increased (expansion): 17% | Adverse events of special interest (AESI) (expansion): 50% | TRAEs leading to cobimetinib withdrawal (expansion): 8% | TRAEs leading to cobimetinib withdrawal (overall, six patients): 11% | Patients with DLTs (six patients, dose escalation, cycle 1): 11% | Adverse events of special interest (AESI) (suspension dose escalation): 50% | TRAEs leading to cobimetinib withdrawal (suspension dose escalation): 15% | TRAEs leading to cobimetinib withdrawal (events) (suspension dose escalation, 1.0 mg/kg): grade 2 epitheliopathy/keratitis | TRAEs leading to cobimetinib withdrawal (events) (suspension dose escalation, 1.33 mg/kg): grade 4 chorioretinopathy; also recorded: grade 2 ECG QT prolonged; also recorded: grade 1 serous retinal detachment | Pediatric recommended Phase II dose (RP2D), suspension (suspension, Days 1–21 of 28-day cycle): 1.0 mg/kg | TRAEs leading to cobimetinib withdrawal (tablet dose escalation): 6% | TRAEs leading to cobimetinib withdrawal (events) (tablet dose escalation, 1.0 mg/kg): grade 2 retinal detachment | Pediatric recommended Phase II dose (RP2D), tablet (tablet, Days 1–21 of 28-day cycle): 0.8 mg/kg
